Measured values from ChEMBL document CHEMBL1649256, “Comparison of assessment of oxygen consumption, Etest, and CLSI M38-A2 broth microdilution methods for evaluation of the susceptibility of Aspergillus fumigatus to posaconazole” (2009).
≈ marks a conversion by molar mass, not a printed value.

Key:
Assay type in all cases: functional
Aspergillus fumigatus [1] = assay: Antimicrobial activity against Aspergillus fumigatus isolate 35 after 24 hrs by Etest; settings: isolate 35, 24 h
Method in brief: (§1)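 Posaconazole Etest strips on RPMI 1640 agar with 2% glucose, pH 7.0, run per the strip maker's instructions. Incubated at 35°C. MIC read at 24 h and at 48 h, matching the time in each line.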

Aspergillus fumigatus [2] = assay: Antimicrobial activity against Aspergillus fumigatus isolate 9 after 48 hrs by Etest; settings: isolate 9, 48 h
Aspergillus fumigatus [3] = assay: Antimicrobial activity against Aspergillus fumigatus isolate 24 after 24 hrs by Etest; settings: isolate 24, 24 h
Method in brief: (§2)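 Etest strips on RPMI 1640 agar with 2% glucose, pH 7.0, run per manufacturer's instructions. Incubated at 35°C; MIC read at 24 h.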

Aspergillus fumigatus [4] = assay: Antimicrobial activity against Aspergillus fumigatus isolate 12 by oxygen consumption method
Method in brief: (§3)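 Conidial suspension in RPMI 1640 broth with posaconazole at 0.25 and 2 μg/ml. Tubes agitated 12 h at 37°C in a biological oxygen monitor. Available oxygen was monitored continuously, and the MIC was assigned from the oxygen quantification.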

Aspergillus fumigatus [5] = assay: Antimicrobial activity against Aspergillus fumigatus isolate 15 by CLSI M38-A2 broth microdilution method
Method in brief: (§4)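 Posaconazole broth microdilution follows CLSI M38-A2. The MIC is the lowest concentration with no visible growth at 48 h. Candida parapsilosis ATCC 22019 and Candida krusei ATCC 6258 were included as QC strains in every run.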

Aspergillus fumigatus [6] = assay: Antimicrobial activity against Aspergillus fumigatus isolate 7 after 48 hrs by Etest; settings: isolate 7, 48 h
Aspergillus fumigatus [7] = assay: Antimicrobial activity against Aspergillus fumigatus isolate 16 after 24 hrs by Etest; settings: isolate 16, 24 h
Method in brief: (§5)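 Posaconazole Etest strips placed on RPMI 1640 agar with 2% glucose, pH 7.0, and run per the strip maker's instructions. Incubation at 35°C, with the MIC read at 24 h and at 48 h.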

Aspergillus fumigatus [8] = assay: Antimicrobial activity against Aspergillus fumigatus isolate 5 by oxygen consumption method
Aspergillus fumigatus [9] = assay: Antimicrobial activity against Aspergillus fumigatus isolate 10 after 48 hrs by Etest; settings: isolate 10, 48 h; method in brief: as §5
Aspergillus fumigatus [10] = assay: Antimicrobial activity against Aspergillus fumigatus isolate 35 by CLSI M38-A2 broth microdilution method
Method in brief: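 CLSI M38-A2 broth microdilution with posaconazole. MIC taken as the lowest concentration with no visible growth at 48 h. C. parapsilosis ATCC 22019 and C. krusei ATCC 6258 were included as QC strains in every run.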

Aspergillus fumigatus [11] = assay: Antimicrobial activity against Aspergillus fumigatus isolate 12 by CLSI M38-A2 broth microdilution method; method in brief: as §4
Aspergillus fumigatus [12] = assay: Antimicrobial activity against Aspergillus fumigatus isolate 11 after 24 hrs by Etest; settings: isolate 11, 24 h; method in brief: as §5
Aspergillus fumigatus [13] = assay: Antimicrobial activity against Aspergillus fumigatus isolate 45 after 48 hrs by Etest; settings: isolate 45, 48 h
Aspergillus fumigatus [14] = assay: Antimicrobial activity against Aspergillus fumigatus isolate 17 by CLSI M38-A2 broth microdilution method; method in brief: as §4
Aspergillus fumigatus [15] = assay: Antimicrobial activity against Aspergillus fumigatus isolate 8 by CLSI M38-A2 broth microdilution method
Aspergillus fumigatus [16] = assay: Antimicrobial activity against Aspergillus fumigatus isolate 18 by CLSI M38-A2 broth microdilution method; method in brief: as §4
Aspergillus fumigatus [17] = assay: Antimicrobial activity against Aspergillus fumigatus isolate 1 by CLSI M38-A2 broth microdilution method; method in brief: as §4
Aspergillus fumigatus [18] = assay: Antimicrobial activity against Aspergillus fumigatus isolate 42 after 48 hrs by Etest; settings: isolate 42, 48 h; method in brief: as §1
Aspergillus fumigatus [19] = assay: Antimicrobial activity against Aspergillus fumigatus isolate 3 after 48 hrs by Etest; settings: isolate 3, 48 h
Method in brief: (§6)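 Etest strips on RPMI 1640 agar with 2% glucose, pH 7.0, run per manufacturer's instructions. Incubated at 35°C; MIC read at 48 h.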

Aspergillus fumigatus [20] = assay: Antimicrobial activity against Aspergillus fumigatus isolate 13 by oxygen consumption method; method in brief: as §3
Aspergillus fumigatus [21] = assay: Antimicrobial activity against Aspergillus fumigatus isolate 28 by oxygen consumption method
Method in brief: (§7)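 Conidial suspension in RPMI 1640 broth, 1.5 ml, with two drug concentrations (0.25 and 2 μg/ml). Tubes agitated 12 h at 37°C in a biological oxygen monitor. Available oxygen monitored continuously and quantified to assign the MIC.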

Aspergillus fumigatus [22] = assay: Antimicrobial activity against Aspergillus fumigatus isolate 32 after 48 hrs by Etest; settings: isolate 32, 48 h; method in brief: as §1
Aspergillus fumigatus [23] = assay: Antimicrobial activity against Aspergillus fumigatus isolate 44 after 48 hrs by Etest; settings: isolate 44, 48 h
Aspergillus fumigatus [24] = assay: Antimicrobial activity against Aspergillus fumigatus isolate 27 after 48 hrs by Etest; settings: isolate 27, 48 h; method in brief: as §6
Aspergillus fumigatus [25] = assay: Antimicrobial activity against Aspergillus fumigatus isolate 33 by oxygen consumption method
Method in brief: (§8)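 Conidial suspension in RPMI 1640 broth, tested at two posaconazole levels (0.25 and 2 μg/ml). Agitated for 12 h at 37°C in a biological oxygen monitor. MIC derived from continuous monitoring and quantification of the available oxygen.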

Aspergillus fumigatus [26] = assay: Antimicrobial activity against Aspergillus fumigatus isolate 47 after 48 hrs by Etest; settings: isolate 47, 48 h
Aspergillus fumigatus [27] = assay: Antimicrobial activity against Aspergillus fumigatus isolate 11 by CLSI M38-A2 broth microdilution method; method in brief: as §4
Aspergillus fumigatus [28] = assay: Antimicrobial activity against Aspergillus fumigatus isolate 44 by oxygen consumption method
Aspergillus fumigatus [29] = assay: Antimicrobial activity against Aspergillus fumigatus isolate 48 after 24 hrs by Etest; settings: isolate 48, 24 h
Aspergillus fumigatus [30] = assay: Antimicrobial activity against Aspergillus fumigatus isolate 36 after 24 hrs by Etest; settings: isolate 36, 24 h; method in brief: as §1
Aspergillus fumigatus [31] = assay: Antimicrobial activity against Aspergillus fumigatus isolate 27 after 24 hrs by Etest; settings: isolate 27, 24 h; method in brief: as §2
Aspergillus fumigatus [32] = assay: Antimicrobial activity against Aspergillus fumigatus isolate 26 by oxygen consumption method; method in brief: as §7
Aspergillus fumigatus [33] = assay: Antimicrobial activity against Aspergillus fumigatus isolate 31 by oxygen consumption method; method in brief: as §7
Aspergillus fumigatus [34] = assay: Antimicrobial activity against Aspergillus fumigatus isolate 34 by oxygen consumption method; method in brief: as §8
Aspergillus fumigatus [35] = assay: Antimicrobial activity against Aspergillus fumigatus isolate 22 by oxygen consumption method; method in brief: as §7
Aspergillus fumigatus [36] = assay: Antimicrobial activity against Aspergillus fumigatus isolate 2 by oxygen consumption method; method in brief: as §3
Aspergillus fumigatus [37] = assay: Antimicrobial activity against Aspergillus fumigatus isolate 9 by CLSI M38-A2 broth microdilution method
Aspergillus fumigatus [38] = assay: Antimicrobial activity against Aspergillus fumigatus isolate 24 by oxygen consumption method; method in brief: as §7
Aspergillus fumigatus [39] = assay: Antimicrobial activity against Aspergillus fumigatus isolate 32 by oxygen consumption method; method in brief: as §8
Aspergillus fumigatus [40] = assay: Antimicrobial activity against Aspergillus fumigatus isolate 35 by oxygen consumption method; method in brief: as §8
Aspergillus fumigatus [41] = assay: Antimicrobial activity against Aspergillus fumigatus isolate 25 after 48 hrs by Etest; settings: isolate 25, 48 h; method in brief: as §6
Aspergillus fumigatus [42] = assay: Antimicrobial activity against Aspergillus fumigatus isolate 49 after 48 hrs by Etest; settings: isolate 49, 48 h
Aspergillus fumigatus [43] = assay: Antimicrobial activity against Aspergillus fumigatus isolate 7 after 24 hrs by Etest; settings: isolate 7, 24 h
Aspergillus fumigatus [44] = assay: Antimicrobial activity against Aspergillus fumigatus isolate 40 after 24 hrs by Etest; settings: isolate 40, 24 h; method in brief: as §1
Aspergillus fumigatus [45] = assay: Antimicrobial activity against Aspergillus fumigatus isolate 30 after 24 hrs by Etest; settings: isolate 30, 24 h; method in brief: as §2
Aspergillus fumigatus [46] = assay: Antimicrobial activity against Aspergillus fumigatus isolate 3 after 24 hrs by Etest; settings: isolate 3, 24 h; method in brief: as §2
Aspergillus fumigatus [47] = assay: Antimicrobial activity against Aspergillus fumigatus isolate 19 after 24 hrs by Etest; settings: isolate 19, 24 h; method in brief: as §5

CC[C@@H]([C@H](C)O)n1ncn(-c2ccc(N3CCN(c4ccc(OC[C@@H]5CO[C@@](Cn6cncn6)(c6ccc(F)cc6F)C5)cc4)CC3)cc2)c1=O [POSACONAZOLE]
MIC (Aspergillus fumigatus [1]): 0.25 µg/mL (≈ 0.357 µM) | MIC (Aspergillus fumigatus [2]): 0.5 µg/mL (≈ 0.713 µM) | MIC (Aspergillus fumigatus [3]): 0.125 µg/mL (≈ 0.178 µM) | MIC (Aspergillus fumigatus [4]): ≤ 0.25 µg/mL | MIC (Aspergillus fumigatus [5]): 0.06 µg/mL (≈ 0.0856 µM) | MIC (Aspergillus fumigatus [6]): 0.25 µg/mL (≈ 0.357 µM) | MIC (Aspergillus fumigatus [7]): 0.125 µg/mL (≈ 0.178 µM) | MIC (Aspergillus fumigatus [8]): ≥ 0.5 µg/mL | MIC (Aspergillus fumigatus [9]): 0.25 µg/mL (≈ 0.357 µM) | MIC (Aspergillus fumigatus [10]): 0.125 µg/mL (≈ 0.178 µM) | MIC (Aspergillus fumigatus [11]): 0.125 µg/mL (≈ 0.178 µM) | MIC (Aspergillus fumigatus [12]): 0.125 µg/mL (≈ 0.178 µM) | MIC (Aspergillus fumigatus [13]): 0.125 µg/mL (≈ 0.178 µM) | MIC (Aspergillus fumigatus [14]): 0.125 µg/mL (≈ 0.178 µM) | MIC (Aspergillus fumigatus [15]): 0.125 µg/mL (≈ 0.178 µM) | MIC (Aspergillus fumigatus [16]): 0.125 µg/mL (≈ 0.178 µM) | MIC (Aspergillus fumigatus [17]): 1 µg/mL (≈ 1.43 µM) | MIC (Aspergillus fumigatus [18]): 0.125 µg/mL (≈ 0.178 µM) | MIC (Aspergillus fumigatus [19]): 2 µg/mL (≈ 2.85 µM) | MIC (Aspergillus fumigatus [20]): ≥ 0.5 µg/mL | MIC (Aspergillus fumigatus [21]): ≤ 0.25 µg/mL | MIC (Aspergillus fumigatus [22]): 0.25 µg/mL (≈ 0.357 µM) | MIC (Aspergillus fumigatus [23]): 0.06 µg/mL (≈ 0.0856 µM) | MIC (Aspergillus fumigatus [24]): 0.25 µg/mL (≈ 0.357 µM) | MIC (Aspergillus fumigatus [25]): ≥ 0.5 µg/mL | MIC (Aspergillus fumigatus [26]): ≤ 0.03 µg/mL | MIC (Aspergillus fumigatus [27]): 0.25 µg/mL (≈ 0.357 µM) | MIC (Aspergillus fumigatus [28]): ≤ 0.25 µg/mL | MIC (Aspergillus fumigatus [29]): ≤ 0.03 µg/mL | MIC (Aspergillus fumigatus [30]): 0.06 µg/mL (≈ 0.0856 µM) | MIC (Aspergillus fumigatus [31]): 0.125 µg/mL (≈ 0.178 µM) | MIC (Aspergillus fumigatus [32]): ≥ 0.5 µg/mL | MIC (Aspergillus fumigatus [33]): ≤ 0.25 µg/mL | MIC (Aspergillus fumigatus [34]): ≤ 0.25 µg/mL | MIC (Aspergillus fumigatus [35]): ≤ 0.25 µg/mL | MIC (Aspergillus fumigatus [36]): ≥ 0.5 µg/mL | MIC (Aspergillus fumigatus [37]): 0.25 µg/mL (≈ 0.357 µM) | MIC (Aspergillus fumigatus [38]): ≤ 0.25 µg/mL | MIC (Aspergillus fumigatus [39]): ≤ 0.25 µg/mL | MIC (Aspergillus fumigatus [40]): ≤ 0.25 µg/mL | MIC (Aspergillus fumigatus [41]): 0.25 µg/mL (≈ 0.357 µM) | MIC (Aspergillus fumigatus [42]): 0.5 µg/mL (≈ 0.713 µM) | MIC (Aspergillus fumigatus [43]): 0.25 µg/mL (≈ 0.357 µM) | MIC (Aspergillus fumigatus [44]): 0.125 µg/mL (≈ 0.178 µM) | MIC (Aspergillus fumigatus [45]): 0.5 µg/mL (≈ 0.713 µM) | MIC (Aspergillus fumigatus [46]): 1 µg/mL (≈ 1.43 µM) | MIC (Aspergillus fumigatus [47]): 0.125 µg/mL (≈ 0.178 µM)
